Results published in ChEMBL document CHEMBL5058577, “EUbOPEN Chemogenomics Library 2 (Multiplex)” (2022).

Tested on: U2OS
Assay: Multiplex assay against U2OS
Type: toxicity, cell-based
Conditions: human
Procedure, shortened: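 On a CQ1 microscope at 37°C and 5% CO2, live cells were imaged after compound addition. They had been stained at seeding with Hoechst33342, BioTracker Green Microtubule Cytoskeleton Dye, MitoTracker Red and Annexin V Alexa Fluor 680. CellPathfinder machine-learning gating assigned cells to Hoechst high-intensity objects or normal cells, normal cells to healthy, pyknosed or fragmented nuclei, and pyknosed cells to mitotic or apoptotic. Tubulin, mitochondrial-mass and membrane-permeability phenotypes are per cents of healthy-nucleus cells.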

[1] = 12 h, 1 µM, compound concentration 1 uM, replicate 1
[2] = 12 h, 1 µM, compound concentration 1 uM, replicate 2
[3] = 12 h, 10 µM, compound concentration 10 uM, replicate 1
[4] = 12 h, 10 µM, compound concentration 10 uM, replicate 2
[5] = 24 h, 1 µM, compound concentration 1 uM, replicate 1
[6] = 24 h, 1 µM, compound concentration 1 uM, replicate 2
[7] = 24 h, 10 µM, compound concentration 10 uM, replicate 1
[8] = 24 h, 10 µM, compound concentration 10 uM, replicate 2
[9] = 48 h, 1 µM, compound concentration 1 uM, replicate 1
[10] = 48 h, 1 µM, compound concentration 1 uM, replicate 2
[11] = 48 h, 10 µM, compound concentration 10 uM, replicate 1
[12] = 48 h, 10 µM, compound concentration 10 uM, replicate 2

Br.CS(=O)(=O)Nc1c(O)ccc2c1CCCC2C1=NCCN1 (centres undefined)
Population Apoptotic (%) [1]: 63%
Population Fragmented Nuclei (%) [1]: 20%
Population Healthy Nuclei (%) [1]: 75%
Population Hoechst High Intensity Objects (%) [1]: 2%
Population Membrane Permeable-Phenotype (%) [1]: 3%
Population Mitochondria Different-Phenotype (%) [1]: 2%
Population Mitotic Cells (%) [1]: 36%
Population Normal (%) [1]: 97%
Population Pyknosed Nuclei (%) [1]: 3%
Population Tubulin-Different-Phenotype (%) [1]: 2%
Total Cell Count [1]: 288
Population Apoptotic (%) [2]: 80%
Population Fragmented Nuclei (%) [2]: 13%
Population Healthy Nuclei (%) [2]: 82%
Population Hoechst High Intensity Objects (%) [2]: 0%
Population Membrane Permeable-Phenotype (%) [2]: 5%
Population Mitochondria Different-Phenotype (%) [2]: 1%
Population Mitotic Cells (%) [2]: 20%
Population Normal (%) [2]: 100%
Population Tubulin-Different-Phenotype (%) [2]: 1%
Total Cell Count [2]: 151
Population Apoptotic (%) [3]: 69%
Population Fragmented Nuclei (%) [3]: 36%
Population Healthy Nuclei (%) [3]: 57%
Population Hoechst High Intensity Objects (%) [3]: 1%
Population Membrane Permeable-Phenotype (%) [3]: 8%
Population Mitochondria Different-Phenotype (%) [3]: 0%
Population Mitotic Cells (%) [3]: 30%
Population Normal (%) [3]: 98%
Population Pyknosed Nuclei (%) [3]: 6%
Population Tubulin-Different-Phenotype (%) [3]: 1%
Total Cell Count [3]: 215
Population Apoptotic (%) [4]: 100%
Population Fragmented Nuclei (%) [4]: 22%
Population Healthy Nuclei (%) [4]: 75%
Population Hoechst High Intensity Objects (%) [4]: 0%
Population Membrane Permeable-Phenotype (%) [4]: 6%
Population Mitochondria Different-Phenotype (%) [4]: 6%
Population Mitotic Cells (%) [4]: 0%
Population Normal (%) [4]: 100%
Population Pyknosed Nuclei (%) [4]: 2%
Total Cell Count [4]: 84
Population Apoptotic (%) [5]: 76%
Population Fragmented Nuclei (%) [5]: 18%
Population Healthy Nuclei (%) [5]: 73%
Population Hoechst High Intensity Objects (%) [5]: 2%
Population Membrane Permeable-Phenotype (%) [5]: 3%
Population Mitochondria Different-Phenotype (%) [5]: 2%
Population Mitotic Cells (%) [5]: 23%
Population Normal (%) [5]: 97%
Population Pyknosed Nuclei (%) [5]: 7%
Population Tubulin-Different-Phenotype (%) [5]: 2%
Total Cell Count [5]: 341
Population Apoptotic (%) [6]: 92%
Population Fragmented Nuclei (%) [6]: 14%
Population Healthy Nuclei (%) [6]: 78%
Population Hoechst High Intensity Objects (%) [6]: 1%
Population Membrane Permeable-Phenotype (%) [6]: 7%
Population Mitotic Cells (%) [6]: 7%
Population Normal (%) [6]: 98%
Population Tubulin-Different-Phenotype (%) [6]: 4%
Total Cell Count [6]: 185
Population Apoptotic (%) [7]: 86%
Population Fragmented Nuclei (%) [7]: 31%
Population Healthy Nuclei (%) [7]: 62%
Population Hoechst High Intensity Objects (%) [7]: 2%
Population Membrane Permeable-Phenotype (%) [7]: 5%
Population Mitochondria Different-Phenotype (%) [7]: 1%
Population Mitotic Cells (%) [7]: 13%
Population Normal (%) [7]: 97%
Population Pyknosed Nuclei (%) [7]: 6%
Population Tubulin-Different-Phenotype (%) [7]: 2%
Total Cell Count [7]: 240
Population Apoptotic (%) [8]: 100%
Population Fragmented Nuclei (%) [8]: 16%
Population Healthy Nuclei (%) [8]: 80%
Population Hoechst High Intensity Objects (%) [8]: 0%
Population Membrane Permeable-Phenotype (%) [8]: 3%
Population Mitochondria Different-Phenotype (%) [8]: 4%
Population Mitotic Cells (%) [8]: 0%
Population Normal (%) [8]: 100%
Population Pyknosed Nuclei (%) [8]: 2%
Population Tubulin-Different-Phenotype (%) [8]: 3%
Total Cell Count [8]: 103
Population Apoptotic (%) [9]: 74%
Population Fragmented Nuclei (%) [9]: 14%
Population Healthy Nuclei (%) [9]: 78%
Population Hoechst High Intensity Objects (%) [9]: 1%
Population Membrane Permeable-Phenotype (%) [9]: 2%
Population Mitochondria Different-Phenotype (%) [9]: 2%
Population Mitotic Cells (%) [9]: 25%
Population Normal (%) [9]: 98%
Population Pyknosed Nuclei (%) [9]: 6%
Population Tubulin-Different-Phenotype (%) [9]: 2%
Total Cell Count [9]: 484
Population Apoptotic (%) [10]: 81%
Population Fragmented Nuclei (%) [10]: 13%
Population Healthy Nuclei (%) [10]: 76%
Population Membrane Permeable-Phenotype (%) [10]: 5%
Population Mitotic Cells (%) [10]: 18%
Population Pyknosed Nuclei (%) [10]: 10%
Population Tubulin-Different-Phenotype (%) [10]: 1%
Total Cell Count [10]: 253
Population Apoptotic (%) [11]: 90%
Population Fragmented Nuclei (%) [11]: 23%
Population Healthy Nuclei (%) [11]: 70%
Population Hoechst High Intensity Objects (%) [11]: 1%
Population Membrane Permeable-Phenotype (%) [11]: 5%
Population Mitochondria Different-Phenotype (%) [11]: 1%
Population Mitotic Cells (%) [11]: 10%
Population Normal (%) [11]: 98%
Population Pyknosed Nuclei (%) [11]: 6%
Population Tubulin-Different-Phenotype (%) [11]: 2%
Total Cell Count [11]: 333
Population Apoptotic (%) [12]: 100%
Population Fragmented Nuclei (%) [12]: 17%
Population Healthy Nuclei (%) [12]: 74%
Population Hoechst High Intensity Objects (%) [12]: 0%
Population Membrane Permeable-Phenotype (%) [12]: 3%
Population Mitochondria Different-Phenotype (%) [12]: 6%
Population Mitotic Cells (%) [12]: 0%
Population Normal (%) [12]: 100%
Population Pyknosed Nuclei (%) [12]: 7%
Total Cell Count [12]: 152
